Experimental findings from ChEMBL document CHEMBL1137352, “Design and synthesis of novel isoquinoline-3-nitriles as orally bioavailable Kv1.5 antagonists for the treatment of atrial fibrillation” (J Med Chem, 2006) are described below.

For orientation: IC50 means the concentration that inhibits the measured activity by half. As a reminder, the bioavailability is the share of a dose that reaches the circulation, judged against a reference dose that is usually intravenous. Higher therefore signals much systemic uptake. One may read the clearance as the rate of elimination divided by the concentration. A high value points to efficient removal.

Data set [1] deals with Voltage-gated inwardly rectifying potassium channel KCNH2 (Homo sapiens, UniProt Q12809). As to the kind of experiment: Binding affinity to hERG potassium channel. On the technique in general: Block of hERG is tested as a sign of cardiac risk.
In data set [2] the target is Potassium voltage-gated channel subfamily A member 5 (Homo sapiens, UniProt P22460). The data set is described as follows: Antagonist activity at human Kv1.5 channel expressed in CHO cell membrane by HT clamp assay. Format: functional, cell-based. In outline: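 IC50 from 10-point concentration-response curves by HT-clamp voltage clamp, 3-4 cells per point. A reference Kv1.5 antagonist was run as positive control.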

The species entered for data set [3] is Canis familiaris. The data set is described as follows: Increase in atrial refractory period in dog electrophysiology model. Conditions: Canis lupus familiaris; Cardiac atrium. Format: functional, organism-based.
For data set [4], the species on record is Canis familiaris. As to the kind of experiment: Effect on ventricular refractory period in dog electrophysiology model. Type of data set: functional, organism-based. Conditions: Canis lupus familiaris; Cardiac ventricle.
The species entered for data set [5] is Rattus norvegicus. As to the kind of experiment: Increase in atrial refractory period in surgically instrumented rat electrophysiology model. Format: functional, organism-based. Conditions: Cardiac atrium.
The nature of data set [6]: Bioavailability in rat. Format: ADME, organism-based. The conditions noted are these: in vivo.
A short description of data set [7]: Clearance in rat. Type of data set: ADME, organism-based. Conditions: in vivo.
Data set [8] is filed under the species Rattus norvegicus. As to the kind of experiment: Effect on AV node refractory period in surgically instrumented rat electrophysiology model at 35 uM. Type of data set: functional, organism-based.
Data set [9] is filed under the species Rattus norvegicus. As to the kind of experiment: Increase in ventricular refractory period in surgically instrumented rat electrophysiology model. Conditions: Cardiac ventricle. Type of data set: functional, organism-based.
Data set [10] is filed under the species Rattus norvegicus. The data set is described as follows: Increase in atrial refractory period in surgically instrumented rat electrophysiology model. The conditions noted are these: Cardiac atrium.
For data set [11], the species on record is Rattus norvegicus. The data set is described as follows: Increase in AV node refractory period in surgically instrumented rat electrophysiology model. Format: functional, organism-based.
The nature of data set [12]: Volume of distribution in rat. Format: ADME, organism-based. Conditions: in vivo, read-out: Vdss.

Each structure is given as a SMILES string. Activity calls are given as the source filed them. The calls are words filed in the database; no cut-off is given here.

Chain of Voltage-gated inwardly rectifying potassium channel KCNH2 (Q12809 whole entry): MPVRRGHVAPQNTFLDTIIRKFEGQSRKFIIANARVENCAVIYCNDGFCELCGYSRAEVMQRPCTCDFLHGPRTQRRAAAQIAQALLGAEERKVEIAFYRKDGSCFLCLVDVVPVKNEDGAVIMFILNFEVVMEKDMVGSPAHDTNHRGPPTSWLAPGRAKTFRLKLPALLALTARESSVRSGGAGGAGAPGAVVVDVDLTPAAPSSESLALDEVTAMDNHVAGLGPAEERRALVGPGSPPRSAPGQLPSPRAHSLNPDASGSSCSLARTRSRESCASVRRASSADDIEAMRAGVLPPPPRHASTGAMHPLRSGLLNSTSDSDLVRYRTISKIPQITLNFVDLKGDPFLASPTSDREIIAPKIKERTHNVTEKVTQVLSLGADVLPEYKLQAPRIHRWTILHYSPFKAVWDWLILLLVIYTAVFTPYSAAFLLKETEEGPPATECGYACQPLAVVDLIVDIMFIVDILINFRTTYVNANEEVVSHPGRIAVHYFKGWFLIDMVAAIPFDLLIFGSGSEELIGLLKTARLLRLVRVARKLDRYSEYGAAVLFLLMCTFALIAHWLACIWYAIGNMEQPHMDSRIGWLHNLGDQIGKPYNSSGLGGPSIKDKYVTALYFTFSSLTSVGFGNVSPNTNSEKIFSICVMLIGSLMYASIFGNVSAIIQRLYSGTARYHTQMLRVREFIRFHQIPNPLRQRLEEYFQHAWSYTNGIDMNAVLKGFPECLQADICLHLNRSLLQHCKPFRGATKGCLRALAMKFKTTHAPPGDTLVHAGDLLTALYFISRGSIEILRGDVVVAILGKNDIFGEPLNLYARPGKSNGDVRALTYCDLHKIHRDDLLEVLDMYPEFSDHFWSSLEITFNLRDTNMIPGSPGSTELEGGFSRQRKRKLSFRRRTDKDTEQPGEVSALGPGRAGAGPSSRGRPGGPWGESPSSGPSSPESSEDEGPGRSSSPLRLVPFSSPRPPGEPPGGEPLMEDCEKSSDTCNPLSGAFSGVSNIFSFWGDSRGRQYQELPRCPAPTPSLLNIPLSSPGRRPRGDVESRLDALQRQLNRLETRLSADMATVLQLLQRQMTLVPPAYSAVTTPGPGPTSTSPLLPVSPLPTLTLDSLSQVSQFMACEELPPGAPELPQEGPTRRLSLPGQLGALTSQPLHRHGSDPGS
Chain of Potassium voltage-gated channel subfamily A member 5 (P22460 whole entry): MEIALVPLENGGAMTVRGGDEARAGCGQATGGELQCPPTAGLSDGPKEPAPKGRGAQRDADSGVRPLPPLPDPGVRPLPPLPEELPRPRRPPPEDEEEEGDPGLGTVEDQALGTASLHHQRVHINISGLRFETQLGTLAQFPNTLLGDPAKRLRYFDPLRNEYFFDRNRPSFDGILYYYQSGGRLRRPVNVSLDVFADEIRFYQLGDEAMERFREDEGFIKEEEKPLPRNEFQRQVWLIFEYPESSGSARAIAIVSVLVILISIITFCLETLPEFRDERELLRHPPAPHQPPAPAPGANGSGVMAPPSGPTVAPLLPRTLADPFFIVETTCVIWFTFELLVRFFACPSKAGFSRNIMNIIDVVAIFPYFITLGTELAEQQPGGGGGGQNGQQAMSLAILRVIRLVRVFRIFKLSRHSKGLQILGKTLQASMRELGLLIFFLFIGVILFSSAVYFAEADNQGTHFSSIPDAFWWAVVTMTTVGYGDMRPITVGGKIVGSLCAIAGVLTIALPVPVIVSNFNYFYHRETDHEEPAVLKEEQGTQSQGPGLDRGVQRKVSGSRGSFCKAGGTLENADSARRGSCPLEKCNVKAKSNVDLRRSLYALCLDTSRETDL

`COc1ccc2c(=O)n(CC(O)CO)c(C#N)c(-c3cccc(F)c3)c2c1` (centres undefined): the results for the IC50 in [1] and in [2] were 33500 nM and 870 nM, respectively.
As for `COc1ccc2c(C(=O)NCCO)nc(C#N)c(-c3ccccc3)c2c1`, the outcome in the data set filed under Canis familiaris [3] and in the data set filed under Rattus norvegicus [5] was Active. The IC50 in data set [1] is above 30000 nM. Moreover, the result in the data set filed under Canis familiaris [4] was inactive.
For `COc1ccc2c(=O)n(C)c(CN(C)C)c(-c3ccccc3)c2c1`, the values for the IC50 in data set [1] and in data set [2] were 5300 nM and 190 nM, respectively. Further, the bioavailability in data set [6] worked out at 11%. This compound registered a clearance in [7] of 26 mL/min/kg.
In turn, `COc1ccc2c(=O)n(CCO)c(C#N)c(-c3cccc(F)c3)c2c1` came in with an IC50 in data set [2] of 690 nM.
Same read-out and setting: next, `COc1ccc2c(=O)n(CC(O)CO)c(C#N)c(-c3cccc(C(F)(F)F)c3)c2c1` (centres undefined): 250 nM.
For `COc1ccc2c(=O)n(C[C@H](O)CO)c(C#N)c(-c3ccccc3)c2c1`, in the data set filed under Rattus norvegicus [8], the result was inactive. The result in the data set listed under Rattus norvegicus [9] and in the data set filed under Rattus norvegicus [5] was Active.
As to `COc1ccc2c(=O)n(CC(CO)NCc3cccnc3)c(C#N)c(-c3ccccc3)c2c1` (centres undefined), the IC50 in data set [1] was 10000 nM; in data set [2], 120 nM.
Take `COc1ccc2c(NC[C@H](O)CO)nc(C#N)c(-c3ccccc3)c2c1`: the outcome in the data set filed under Rattus norvegicus [10] and in the data set listed under Rattus norvegicus [11] was Active. In addition, the IC50 in data set [1] worked out at 15000 nM.
As for `COCCN(C)CCn1c(C#N)c(-c2cccc(F)c2)c2cc(OC)ccc2c1=O`, inhibition in data set [2] was half-maximal at 790 nM (IC50).
As to `COc1ccc2c(-n3cnc(C)c3)nc(C#N)c(-c3cccc(F)c3)c2c1`, the IC50 in data set [2] is 260 nM. For the same compound, the result in the data set listed under Rattus norvegicus [5] was Active.
For `COc1ccc2c(OC[C@H](O)CO)nc(C#N)c(-c3ccccc3)c2c1`, in [12], the Vd stood at 1.7 L/kg. Moreover, in the data set listed under Rattus norvegicus [10], the result was Active. Also, the results for the IC50 in [1] and in data set [2] were 20500 nM and 160 nM, respectively. In [6], this compound came in with a bioavailability of 67%. The compound also displayed a clearance in data set [7] of 13 mL/min/kg.
